One series has as its system Plasmodium falciparum. As to the kind of experiment: Antiplasmodial activity against drug-sensitive erythrocyte stage of Plasmodium falciparum NF54 assessed as reduction in [3H]-hypoxanthine incorporation pretreated for 48 hrs followed by [3H]-hypoxanthine addition measured after 24 hrs by liquid scintillation counting method. It is filed as functional, organism-based. Summed up: (§1)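 IC50 values are the average of three independent assays.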

The test system of series [1] is Trypanosoma brucei rhodesiense. As to the kind of experiment: Antitrypanosomal activity against Trypanosoma brucei rhodesiense STIB900 bloodstream forms after 70 hrs by Alamar blue assay. The format is functional, organism-based. The following applies: STIB900, 70 h. Summed up:
as §1

The test system of another series is Trypanosoma cruzi. As to the kind of experiment: Antiprotozoal activity against trypomastigote form of Trypanosoma cruzi Tulahuen C2C4 infected in rat L6 cells after 96 hrs by CPRG/Nonidet-based photometric method. The conditions noted are these: Tulahuen C2C4, L6, 96 h. It is filed as functional, organism-based.
In another series the test system is Leishmania donovani. The series can be described thus: Antileishmanial activity against Leishmania donovani MHOM/ET/67/L82 axenic amastigotes after 70 hrs by alamar blue staining based fluorescence assay. The following applies: MHOM/ET/67/L82, 70 h. It is filed as functional, organism-based. Summed up: as §1
For orientation: The colour change of resazurin is a common sign of viable cells or microbes.

Another series has as its system L6. The series can be described thus: Cytotoxicity against rat L6 cells after 70 hrs by alamar blue assay. It is filed as cell-based. The following applies: L6, 70 h. The method in brief: as §1
Series [2] in a line: Selectivity index, ratio of IC50 for rat L6 cells to IC50 for drug-sensitive erythrocyte stage of Plasmodium falciparum NF54. The format is toxicity. The following applies: read-out: Ratio IC50.
Series [3] is described as follows: Selectivity index, ratio of IC50 for rat L6 cells to IC50 for Trypanosoma brucei rhodesiense STIB900 bloodstream forms. The conditions noted are these: read-out: Ratio IC50. It is filed as toxicity.
Series [4] can be described thus: Selectivity index, ratio of IC50 for rat L6 cells to IC50 for trypomastigote form of Trypanosoma cruzi Tulahuen C2C4 infected in rat L6 cells. The conditions noted are these: read-out: Ratio IC50. The format is toxicity, cell-based.
A short description of series [5]: Selectivity index, ratio of IC50 for rat L6 cells to IC50 for Leishmania donovani MHOM/ET/67/L82 axenic amastigotes. The format is toxicity. The conditions noted are these: read-out: Ratio IC50.

Take `CC(C)[C@H]1C(=O)C2=C(C1=O)[C@@]1(C)CCCC(C)(C)[C@@H]1CC2=O`: the IC50 was determined as 3.6 µM in the series on Plasmodium falciparum; 1 µM in series [1]; 4.6 µM in the series with Trypanosoma cruzi; 1 µM in the series on Leishmania donovani; 2.6 µM in the series with L6. The selectivity ratio in series [2] is 0.7; in [3] it was 2.6; in [4], 0.6; in series [5] it was 2.6.
On to `CCCCCCCCCCCCCCCCOP(=O)([O-])OCC[N+](C)(C)C` [MILTEFOSINE], for which it took 0.12 µM to reach half-maximal inhibition in the series on Leishmania donovani (IC50).
With `CC(C)c1cc(CC[C@@H]2C(=O)CCCC2(C)C)c(O)cc1O`, the IC50 in the series with Plasmodium falciparum is 0.4 µM; in [1], 19.7 µM; with Trypanosoma cruzi, 27.6 µM; with L6, 33.6 µM. The selectivity ratio in series [2] came out at 84; in series [3], 1.7; in [4], 1.2.

In general, IC50 refers to the midpoint of a concentration-inhibition curve.

These data come from ChEMBL document CHEMBL4145616, “Phytochemical Study of Salvia leriifolia Roots: Rearranged Abietane Diterpenoids with Antiprotozoal Activity” (J Nat Prod, 2018).
